From ChEMBL document CHEMBL4368872, “Synthesis and anticonvulsant activity of phenoxyacetyl derivatives of amines, including aminoalkanols and amino acids” (Medchemcomm, 2018)
Activity calls are given as the source filed them. The rule behind the calls is not given here.

Columns and labels:
[1] = system: Mus musculus; assay: Anticonvulsant activity in CF-1 mouse model of maximal electroshock-induced seizure assessed as suppression of tonic hind limb extension at 300 mg/kg, ip measured at 0.5 hrs post dose; format: functional, organism-based
Method in brief: (§1)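 Mice dosed i.p. and given maximal electroshock at 50 mA. Read-out is protection, reported as number protected / number tested at 0.25, 0.5, 1 and 4 h after dosing.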

[2] = system: Mus musculus; assay: Anticonvulsant activity in CF-1 mouse model of subcutaneous pentylenetetrazole-induced seizure assessed as reduction in convulsions at 100 mg/kg, ip measured at 0.5 hrs post dose; format: functional, organism-based
Method in brief: (§2)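 Mice dosed i.p., then given pentylenetetrazole 85 mg/kg in 0.9% NaCl s.c. into the posterior midline of the neck. Seizures watched for at least 30 min. Scored as protected / tested at 0.5 and 4 h.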

[3] = system: Mus musculus; assay: Anticonvulsant activity in CF-1 mouse model of maximal electroshock-induced seizure assessed as suppression of tonic hind limb extension at 100 mg/kg, ip measured at 4 hrs post dose; format: functional, organism-based; method in brief: as §1
[4] = system: Mus musculus; assay: Anticonvulsant activity in CF-1 mouse model of subcutaneous pentylenetetrazole-induced seizure assessed as reduction in convulsions at 300 mg/kg, ip measured at 0.5 hrs post dose; format: functional, organism-based; method in brief: as §2
[5] = Neurotoxicity in CF-1 mouse at 30 mg/kg, ip measured after 4 hrs by rotarod test; format: toxicity, organism-based; conditions: in vivo
Method in brief: (§3)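 Mice dosed i.p. were placed on a 1 in. knurled rod turning at 6 rpm. Toxicity was scored as failure to keep balance for at least 1 min, i.e. falling off three or more times. Results are reported as animals showing toxicity / animals tested at each time point.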

[6] = system: Mus musculus; assay: Anticonvulsant activity in CF-1 mouse model of maximal electroshock-induced seizure assessed as suppression of tonic hind limb extension at 30 mg/kg, ip measured at 0.5 hrs post dose; format: functional, organism-based; method in brief: as §1
[7] = system: Mus musculus; assay: Anticonvulsant activity in CF-1 mouse model of subcutaneous pentylenetetrazole-induced seizure assessed as reduction in convulsions at 30 mg/kg, ip measured at 4 hrs post dose; format: functional, organism-based; method in brief: as §2
[8] = Neurotoxicity in CF-1 mouse at 300 mg/kg, ip measured after 0.5 hrs by rotarod test; format: toxicity, organism-based; conditions: in vivo; method in brief: as §3
[9] = system: Mus musculus; assay: Anticonvulsant activity in CF-1 mouse model of maximal electroshock-induced seizure assessed as suppression of tonic hind limb extension at 100 mg/kg, ip measured at 0.5 hrs post dose; format: functional, organism-based; method in brief: as §1
[10] = Neurotoxicity in CF-1 mouse at 100 mg/kg, ip measured after 0.5 hrs by rotarod test; format: toxicity, organism-based; conditions: in vivo; method in brief: as §3
[11] = system: Mus musculus; assay: Anticonvulsant activity in CF-1 mouse model of subcutaneous pentylenetetrazole-induced seizure assessed as reduction in convulsions at 100 mg/kg, ip measured at 4 hrs post dose; format: functional, organism-based; method in brief: as §2
[12] = system: Mus musculus; assay: Anticonvulsant activity in CF-1 mouse model of maximal electroshock-induced seizure assessed as suppression of tonic hind limb extension at 300 mg/kg, ip measured at 4 hrs post dose; format: functional, organism-based; method in brief: as §1
[13] = system: Mus musculus; assay: Anticonvulsant activity in CF-1 mouse model of subcutaneous pentylenetetrazole-induced seizure assessed as reduction in convulsions at 300 mg/kg, ip measured at 4 hrs post dose; format: functional, organism-based; method in brief: as §2
[14] = Neurotoxicity in CF-1 mouse at 300 mg/kg, ip measured after 4 hrs by rotarod test; format: toxicity, organism-based; conditions: in vivo; method in brief: as §3
[15] = Neurotoxicity in CF-1 mouse at 30 mg/kg, ip measured after 0.5 hrs by rotarod test; format: toxicity, organism-based; conditions: in vivo; method in brief: as §3
[16] = system: Mus musculus; assay: Anticonvulsant activity in CF-1 mouse model of subcutaneous pentylenetetrazole-induced seizure assessed as reduction in convulsions at 30 mg/kg, ip measured at 0.5 hrs post dose; format: functional, organism-based; method in brief: as §2
[17] = system: Mus musculus; assay: Anticonvulsant activity in CF-1 mouse model of maximal electroshock-induced seizure assessed as suppression of tonic hind limb extension at 30 mg/kg, ip measured at 4 hrs post dose; format: functional, organism-based; method in brief: as §1
[18] = Neurotoxicity in CF-1 mouse at 100 mg/kg, ip measured after 4 hrs by rotarod test; format: toxicity, organism-based; conditions: in vivo; method in brief: as §3
[19] = system: Mus musculus; assay: Anticonvulsant activity in CF-1 mouse model of maximal electroshock-induced seizure assessed as suppression of tonic hind limb extension at 100 mg/kg, ip measured at 0.25 hrs post dose; format: functional, organism-based; method in brief: as §1
[20] = Neurotoxicity in CF-1 mouse at 100 mg/kg, ip measured after 0.25 hrs by rotarod test; format: toxicity, organism-based; conditions: in vivo; method in brief: as §3
[21] = Neurotoxicity in CF-1 mouse at 100 mg/kg, ip measured after 1 hr by rotarod test; format: toxicity, organism-based; conditions: in vivo; method in brief: as §3
[22] = system: Mus musculus; assay: Anticonvulsant activity in CF-1 mouse model of maximal electroshock-induced seizure assessed as suppression of tonic hind limb extension at 100 mg/kg, ip measured at 1 hr post dose; format: functional, organism-based; method in brief: as §1

SMILES | Activity [1] | Activity [2] | Activity [3] | Activity [4] | Activity [5] | Activity [6] | Activity [7] | Activity [8] | Activity [9] | Activity [10] | Activity [11] | Activity [12] | Activity [13] | Activity [14] | Activity [15] | Activity [16] | Activity [17] | Activity [18] | Activity [19] | Activity [20] | other results
Cc1cc(C)c(OCC(=O)NCC(O)c2ccccc2)c(C)c1 (stereo not drawn) | inactive | inactive | inactive | inactive | Non-Toxic | inactive | inactive | Toxic | inactive | Non-Toxic | inactive | inactive | inactive | Non-Toxic | Non-Toxic | inactive | inactive | Non-Toxic | – | – | –
CCC(NC(=O)COc1c(C)cc(C)cc1C)C(N)=O (stereo not drawn) | Active | inactive | inactive | inactive | Non-Toxic | inactive | inactive | – | inactive | Non-Toxic | inactive | inactive | inactive | Non-Toxic | Non-Toxic | inactive | inactive | Non-Toxic | inactive | Non-Toxic | Activity [21]: Non-Toxic; Activity [22]: inactive
Cc1cccc(C)c1OCC(=O)N[C@H](C)C(N)=O | Active | inactive | inactive | inactive | Non-Toxic | inactive | – | – | inactive | – | inactive | inactive | inactive | Non-Toxic | Non-Toxic | inactive | inactive | Non-Toxic | inactive | Non-Toxic | Activity [22]: inactive
Cc1cccc(C)c1OCC(=O)N[C@@H](C)C(=O)O | inactive | inactive | inactive | inactive | Non-Toxic | inactive | inactive | Non-Toxic | inactive | Non-Toxic | inactive | inactive | inactive | Non-Toxic | Non-Toxic | inactive | inactive | Non-Toxic | – | – | –
Cc1cccc(C)c1OCC(=O)NC(C)C(=O)O (stereo not drawn) | inactive | inactive | inactive | inactive | Non-Toxic | inactive | inactive | Non-Toxic | inactive | Non-Toxic | inactive | inactive | inactive | Non-Toxic | Non-Toxic | inactive | inactive | Non-Toxic | – | – | –
Cc1cccc(C)c1OCC(=O)NCCc1ccccc1 | inactive | inactive | inactive | inactive | Non-Toxic | inactive | inactive | – | inactive | Non-Toxic | inactive | inactive | inactive | Non-Toxic | Non-Toxic | inactive | inactive | Non-Toxic | – | – | –
Cc1cccc(C)c1OCC(=O)N[C@@H](C)CO | Active | inactive | inactive | inactive | Non-Toxic | inactive | inactive | – | inactive | – | inactive | Active | inactive | – | – | inactive | inactive | – | – | – | –
CCC(CO)NC(=O)COc1c(C)cc(C)cc1C (stereo not drawn) | Active | inactive | inactive | inactive | Non-Toxic | inactive | inactive | – | inactive | – | inactive | inactive | inactive | Non-Toxic | Non-Toxic | inactive | inactive | Non-Toxic | inactive | Non-Toxic | Activity [21]: Non-Toxic; Activity [22]: inactive
